Results of several laboratories.
Compare with care: the assays were run in different laboratories.
Target: MAP/microtubule affinity-regulating kinase 4 (MARK4, Homo sapiens, UniProt Q96L34)
Residues used in one study (Q96L34 1-752): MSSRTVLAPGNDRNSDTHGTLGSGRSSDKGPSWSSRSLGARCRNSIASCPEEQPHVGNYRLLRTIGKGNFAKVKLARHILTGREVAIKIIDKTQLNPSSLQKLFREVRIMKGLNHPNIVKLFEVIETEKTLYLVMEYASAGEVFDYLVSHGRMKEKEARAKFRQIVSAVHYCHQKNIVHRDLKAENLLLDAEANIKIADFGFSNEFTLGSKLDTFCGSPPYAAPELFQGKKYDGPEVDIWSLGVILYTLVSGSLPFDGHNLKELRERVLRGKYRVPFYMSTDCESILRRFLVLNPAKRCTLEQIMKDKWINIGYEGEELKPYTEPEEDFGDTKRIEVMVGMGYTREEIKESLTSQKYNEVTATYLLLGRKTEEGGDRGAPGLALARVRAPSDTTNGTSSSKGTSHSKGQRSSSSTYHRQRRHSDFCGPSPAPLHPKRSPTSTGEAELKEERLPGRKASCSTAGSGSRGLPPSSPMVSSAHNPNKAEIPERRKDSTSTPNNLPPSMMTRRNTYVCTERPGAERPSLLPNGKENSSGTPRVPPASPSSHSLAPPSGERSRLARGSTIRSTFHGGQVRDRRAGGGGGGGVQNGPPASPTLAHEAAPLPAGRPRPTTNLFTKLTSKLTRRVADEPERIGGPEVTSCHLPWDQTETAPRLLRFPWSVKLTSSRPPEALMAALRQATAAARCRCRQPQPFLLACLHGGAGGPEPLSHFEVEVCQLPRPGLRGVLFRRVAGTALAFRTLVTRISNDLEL

COc1ccnn2ncc(-c3ccnc(N(C)C)n3)c12  remaining binding (binding; 1 µM): 100%
CC(=O)c1c(NS(C)(=O)=O)c2cc(-c3ccc(Cl)cc3)c(-c3ccc(Cl)cc3Cl)nc2n(C)c1=O  remaining binding (cell-free assay; competition with immobilised ligand; 1 µM): 100%
CC1CCCN1c1nccc(-c2cnn3ncccc23)n1 (centres unmarked)  remaining binding (binding; 1 µM): 98%
CNCc1ccccc1-c1csc([C@@H](C)Nc2nc(C)nc3cc(OC)c(OC)cc23)c1  remaining binding (cell-free assay; competition with immobilised ligand; 1 µM): 100%
O=C(NCC1CCOCC1)c1n[nH]cc1NC(=O)c1c(F)cccc1F  remaining binding (binding; competition with immobilised ligand; 1 µM): 98%
CN(C)c1ncc(F)c(-c2cnn3ncccc23)n1  remaining binding (binding; 1 µM): 100%
COc1cnc(Nc2cccc(S(N)(=O)=O)c2)nc1N1CCN(c2ccccc2)C(=O)C1  remaining binding (binding; competition with immobilised ligand; 1 µM): 100%
FC(F)(F)c1ccc2c(c1)nc(-c1cccnc1)n2C1CC1  remaining binding (cell-free assay; competition with immobilised ligand; 1 µM): 100%
O=C(c1ccc(Nc2ncc(Cl)c(-c3cc4ccccc4s3)n2)cc1)N1CCC(N2CCCC2)CC1  remaining binding (binding; competition with immobilised ligand; 1 µM): 28%
CNC(=O)[C@@H]1CC[C@@H](n2c(-c3ccc4cnccc4c3)nc3ccc(C(=O)NCc4cccc(C(N)=O)c4)cc32)C1  remaining binding (binding; competition with immobilised ligand; 1 µM): 98%
O=C(c1ccc(Nc2nccc(-c3cc4ccccc4s3)n2)cc1)N1CCC(N2CCCC2)CC1  remaining binding (binding; competition with immobilised ligand; 1 µM): 84%
FC(F)(F)Oc1cccc(-c2cnc3ccc(-c4ccncc4)nn23)c1  remaining binding (cell-free assay; competition with immobilised ligand; 5 µM): 80%
O=C1CCc2cc(Nc3cc(OC4CCOCC4)c([N+](=O)[O-])cc3Cl)ccc2N1  remaining binding (cell-free assay; competition with immobilised ligand; 1 µM): 100%
CN(C)c1nccc(-c2cnc3ncccn23)n1  remaining binding (binding; 1 µM): 93%
CCCOc1ccc([C@H]2[C@H](C(=O)O)[C@@H](c3ccc4c(c3)OCO4)CN2CC(=O)Nc2c(CC)cccc2CC)cc1  remaining binding (cell-free assay; competition with immobilised ligand; 1 µM): 97%
N[C@H]1CCN(c2nccc(-c3cnn4ncccc34)n2)C1  remaining binding (binding; 1 µM): 100%
CCN1CCN(Cc2ccc(C(=O)Nc3ccc(C)c(Oc4ccc5c(c4)CC(=O)N5)c3)cc2C(F)(F)F)CC1  remaining binding (binding; competition with immobilised ligand; 1 µM): 88%
CN(C)c1nccc(-c2cnn3ncccc23)n1  remaining binding (binding; 1 µM): 100%
COc1ccc2c(O[C@@H]3C[C@H]4C(=O)N[C@]5(C(=O)O)CC5/C=C\CCCCC[C@H](NC(=O)OC5CCCC5)C(=O)N4C3)cc(-c3csc(NC(=O)C(C)C)n3)nc2c1C (some centres unmarked)  remaining binding (cell-free assay; competition with immobilised ligand; 1 µM): 99%
Cc1cnc(Nc2ccc(C(=O)N3CCC(N4CCCC4)CC3)cc2)nc1-c1cc2ccccc2s1  remaining binding (binding; competition with immobilised ligand; 1 µM): 35%
